# Measurements from ChEMBL document CHEMBL1132173, “Novel derivatives of 2-pyridinemethylamine as selective, potent, and orally active agonists at 5-HT1A receptors” (J Med Chem, 1999).
# Tested on: Rattus norvegicus
# Test: Induction of lower lip retraction in rat 60 min after administration, effective peroral dose determined in vivo
# Assay type: functional
# Conditions: po, 1 h
# Procedure, shortened: (§1)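 Observed in 10 min windows centred 15 and 60 min post-dose, 10 s each minute, scoring lower lip retraction present or absent (0–10).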
row,Compound,ED50 [mg/kg]
1,Cc1ccc(CNCC2(F)CCN(C(=O)c3ccc(F)c(Cl)c3)CC2)nc1 [BEFIRADOL],0.11

# Tested on: Rattus norvegicus
# Test: Effective intraperitoneal dose in vivo in rat after 15 mins to induce lower lip retraction
# Assay type: functional
# Conditions: ip, 0.25 h
# Procedure, shortened: as §1
row,Compound,ED50 [mg/kg]
1,O=C(c1ccc(Cl)c(Cl)c1)N1CCC(F)(CNCc2ccccn2)CC1,0.11
2,Cc1ccc(CNCC2(F)CCN(C(=O)c3ccc(F)c(Cl)c3)CC2)nc1 [BEFIRADOL],0.08

# Biological target: T1, 5-hydroxytryptamine receptor 1A (Rattus norvegicus, UniProt P19327)
# T1 sequence (P19327 whole entry): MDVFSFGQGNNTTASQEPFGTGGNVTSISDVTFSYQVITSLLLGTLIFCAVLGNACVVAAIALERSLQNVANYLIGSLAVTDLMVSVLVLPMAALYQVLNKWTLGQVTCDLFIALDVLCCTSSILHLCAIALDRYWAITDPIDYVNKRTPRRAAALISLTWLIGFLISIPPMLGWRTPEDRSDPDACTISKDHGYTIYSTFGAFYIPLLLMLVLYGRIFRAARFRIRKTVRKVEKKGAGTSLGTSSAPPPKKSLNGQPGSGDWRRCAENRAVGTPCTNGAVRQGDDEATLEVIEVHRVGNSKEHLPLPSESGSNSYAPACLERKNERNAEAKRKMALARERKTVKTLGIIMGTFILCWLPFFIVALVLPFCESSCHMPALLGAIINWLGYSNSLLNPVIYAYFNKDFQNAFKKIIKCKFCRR
# Test: Binding affinity towards 5-hydroxytryptamine 1A receptor in rat cortex using [3H]8-OH-DPAT as a radioligand
# Conditions: not given
# Procedure, shortened: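 Rat tissue membranes, competition against radioligand at 23 °C. Nonspecific binding: 5-HT for 5-HT1A (30 min), (+)-butaclamol for D2 (60 min), phentolamine for α1 (30 min). Tris HCl 50 mM pH 7.4 buffers. Filtration through glass-fibre filters, then scintillation counting. Run in triplicate; IC50 by nonlinear regression; Ki by Cheng–Prusoff; mean pKi of three determinations.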
row,Ki [nM],Compound
1,5.13,O=C(c1ccc(Cl)c(Cl)c1)N1CCC(F)(CNCc2ccccn2)CC1
2,1.62,O=C(c1ccc(Cl)c(Cl)c1)N1CCC(O)(CNCc2cccc(-n3cccn3)n2)CC1
3,35.5,CC(C)c1ccc(CNCC2(F)CCN(C(=O)c3ccc(F)c(Cl)c3)CC2)nc1
4,37.2,CC1(CNCc2cccc(-n3cccn3)n2)CCN(C(=O)c2ccc(Cl)c(Cl)c2)CC1
5,6.92,N#CC1(CNCc2cccc(-n3cccn3)n2)CCN(C(=O)c2ccc(Cl)c(Cl)c2)CC1
6,15.1,O=C(c1ccc(Cl)c(Cl)c1)N1CCC(CNCc2ncccc2F)CC1
7,6.03,O=C(c1ccc(Cl)c(Cl)c1)N1CC=C(CNCc2cccc(-n3cccn3)n2)CC1
8,9.12,O=C(c1ccc(Cl)c(Cl)c1)N1CCC(CF)(CNCc2cccc(-n3cccn3)n2)CC1
9,30.2,COC1(CNCc2cccc(-n3cccn3)n2)CCN(C(=O)c2ccc(Cl)c(Cl)c2)CC1

# Biological target: T2, 5-hydroxytryptamine receptor 1A (Homo sapiens, UniProt P08908)
# T2 sequence (P08908 whole entry): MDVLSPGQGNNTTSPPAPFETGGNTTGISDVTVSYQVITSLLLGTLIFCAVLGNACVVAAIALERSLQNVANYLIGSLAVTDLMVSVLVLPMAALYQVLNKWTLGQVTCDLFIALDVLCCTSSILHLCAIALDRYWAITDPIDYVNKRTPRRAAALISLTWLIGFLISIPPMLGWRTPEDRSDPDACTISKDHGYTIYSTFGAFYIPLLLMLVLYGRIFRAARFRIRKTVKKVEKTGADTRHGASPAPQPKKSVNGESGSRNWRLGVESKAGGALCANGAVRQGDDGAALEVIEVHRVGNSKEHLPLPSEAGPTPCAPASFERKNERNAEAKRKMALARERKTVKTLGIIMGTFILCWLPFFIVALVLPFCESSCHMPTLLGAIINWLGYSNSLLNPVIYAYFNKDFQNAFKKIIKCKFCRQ
# Test: In vitro effective concentration required to inhibit forskolin-stimulated cAMP levels in HA7 cells expressing human 5-HT1A receptor
# Assay type: functional, cell-based
# Conditions: not given
# Procedure, shortened: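 HeLa HA7 cells stably expressing human 5-HT1A, at 80–90% confluency, antibiotic-free for 24 h. Preincubated 10 min at RT in DMEM/10 mM Hepes, then drug at 0.1 nM–100 µM with 100 µM forskolin and 100 µM IBMX for 10 min at RT. Stopped with 0.1 N HCl; cAMP by radioimmunoassay as % of forskolin control; pEC50.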
row,EC50 [nM],Compound
1,3.02,O=C(c1ccc(Cl)c(Cl)c1)N1CCC(CNCc2cccc(-c3cc[nH]n3)n2)CC1
2,21.9,CNc1cccc(CNCC2CCN(C(=O)c3ccc(Cl)c(Cl)c3)CC2)n1
3,5.01,O=C(c1ccc(Cl)c(Cl)c1)N1CCC(CNCc2cccc(-c3nccs3)n2)CC1
4,7.08,O=C(c1ccc(Cl)c(Cl)c1)N1CCC(CNCc2cccc(N3CCC3)n2)CC1
5,39.8,O=C(c1ccc(Cl)c(Cl)c1)N1CCC(O)(CNCc2cccc(-n3cccn3)n2)CC1
6,5.75,O=C(c1ccc(Cl)c(Cl)c1)N1CCC(CNCc2cccc(-c3cccs3)n2)CC1
7,30.9,O=C(c1ccc(Cl)c(Cl)c1)N1CCC(CNCc2cccc(-n3cccn3)n2)CC1
8,20.4,CN(C)c1cccc(CNCC2CCN(C(=O)c3ccc(Cl)c(Cl)c3)CC2)n1
9,162,N#CC1(CNCc2cccc(-n3cccn3)n2)CCN(C(=O)c2ccc(Cl)c(Cl)c2)CC1
10,269,O=C(c1ccc(Cl)c(Cl)c1)N1CC=C(CNCc2cccc(-n3cccn3)n2)CC1
11,309,O=C(c1ccc(Cl)c(Cl)c1)N1CCC(CF)(CNCc2cccc(-n3cccn3)n2)CC1
12,5.25,O=C(c1ccc(Cl)c(Cl)c1)N1CCC(CNCc2cccc(-c3ccco3)n2)CC1
13,2,O=C(c1ccc(Cl)c(Cl)c1)N1CCC(CNCc2cccc(-c3cnco3)n2)CC1
